Experimental data from ChEMBL document CHEMBL1142628, “Antineoplastic agents 430. Isolation and structure of cribrostatins 3, 4, and 5 from the republic of maldives cribrochalina species” (2000).
Values after ≈ are worked out from the molar mass of the structure shown. Active and inactive are the calls of the source. No cut-off for these calls is given here.

Columns and labels:
MDA-N = assay: Growth inhibition of human MDA-N cells; type: functional
Summary of the method: (§1)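 NCI 60-cell-line screen run by the standard NCI protocol. Each test agent ran in quadruplicate, with a top concentration of 10^-5 M and five log-spaced dilutions. GI50 values were averaged and reported as negative log GI50.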

T47D = assay: Growth inhibition of human T47D cells; type: functional
Summary of the method: (§2)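 NCI human tumor cell line panel screen run to the standard NCI protocol. Each compound tested in quadruplicate with a top concentration of 10^-5 M and five log-spaced dilutions. GI50 values were averaged across replicates and reported as negative log GI50.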

Enterobacter cloacae = assay: Antibacterial activity against Enterobacter cloacae ATCC 13047 at 100 ug/disk by disk diffusion method; type: functional, organism-based
RXF 393 = assay: Growth inhibition of human RXF393 cells; type: functional; summary of the method: as §2
Staphylococcus aureus = assay: Antibacterial activity against Staphylococcus aureus ATCC 29213 at 100 ug/disk by disk diffusion method; type: functional, organism-based
NCI-H226 = assay: Growth inhibition of human NCI-H226 cells; type: functional; summary of the method: as §1
SF-268 = assay: Growth inhibition of human SF268 cells; type: functional; summary of the method: as §2
MCF7 [1] = assay: Growth inhibition of human MCF7 cells; type: functional; summary of the method: as §1
U-251 = assay: Growth inhibition of human U251 cells; type: functional; summary of the method: as §2
NCI-H460 [2] = assay: (§3) Growth inhibition of human NCI-H460 cells; type: functional; summary of the method: as §1
LOX IMVI = assay: Growth inhibition of human LOX IMVI cells; type: functional; summary of the method: as §1
HOP-62 = assay: Growth inhibition of human HOP62 cells; type: functional; summary of the method: as §1
K562 = assay: Growth inhibition of human K562 cells; type: functional; summary of the method: as §1
SK-MEL-5 = assay: Growth inhibition of human SK-MEL-5 cells; type: functional; summary of the method: as §2
Candida albicans = assay: Antifungal activity against Candida albicans ATCC 90028 at 100 ug/disk by disk diffusion method; type: functional, organism-based
MOLT-4 = assay: Growth inhibition of human MOLT4 cells; type: functional; summary of the method: as §1
Enterococcus faecalis = assay: Antibacterial activity against Enterococcus faecalis ATCC 29212 at 100 ug/disk by disk diffusion method; type: functional, organism-based
NCI-H522 = assay: Growth inhibition of human NCI-H522 cells; type: functional; summary of the method: as §1
ACHN = assay: Growth inhibition of human ACHN cells; type: functional; summary of the method: as §1
SNB-75 = assay: Growth inhibition of human SNB75 cells; type: functional; summary of the method: as §2
PC-3 = assay: Growth inhibition of human PC3 cells; type: functional; summary of the method: as §1
OVCAR-8 = assay: Growth inhibition of human OVCAR8 cells; type: functional; summary of the method: as §1
Neisseria gonorrhoeae [3] = assay: Antibacterial activity against Neisseria gonorrhoeae ATCC 49226 by disk diffusion method; type: functional
HOP-92 = assay: Growth inhibition of human HOP92 cells; type: functional; summary of the method: as §1
CCRF-CEM = assay: Growth inhibition of human CCRF-CEM cells; type: functional; summary of the method: as §1
SR = assay: Growth inhibition of human SR cells; type: functional; summary of the method: as §2
DU-145 = assay: Growth inhibition of human DU145 cells; type: functional; summary of the method: as §1
MCF7 [4] = assay: Growth inhibition of human adriamycin-resistant MCF7 cells; type: functional; summary of the method: as §2
OVCAR-4 = assay: Growth inhibition of human OVCAR4 cells; type: functional; summary of the method: as §1
RPMI-8226 = assay: Growth inhibition of human RPMI8226 cells; type: functional; summary of the method: as §1
Escherichia coli = assay: Antibacterial activity against Escherichia coli ATCC 25922 at 100 ug/disk by disk diffusion method; type: functional, organism-based
P388 = assay: Growth inhibition of mouse P388 cells; type: functional
Malme-3M = assay: Growth inhibition of human MALME-3M cells; type: functional; summary of the method: as §1
KM12 = assay: Growth inhibition of human KM12 cells; type: functional; summary of the method: as §1
MDA-MB-231 = assay: Growth inhibition of human MDA-MB-231/ATCC cells; type: functional; summary of the method: as §1
SF-295 [5] = assay: (§4) Growth inhibition of human SF295 cells; type: functional; summary of the method: as §2
Hs-578T = assay: Growth inhibition of human HS578T cells; type: functional; summary of the method: as §1
COLO 205 = assay: Growth inhibition of human COLO205 cells; type: functional; summary of the method: as §1
MDA-MB-435 = assay: Growth inhibition of human MDA-MB-435 cells; type: functional; summary of the method: as §1
NCI-H460 [6] = assay: as §3; type: functional; summary of the method: as §1; remark: listed apart in the source
SF-539 = assay: Growth inhibition of human SF539 cells; type: functional; summary of the method: as §2
SW-620 = assay: Growth inhibition of human SW620 cells; type: functional; summary of the method: as §2
UACC-62 = assay: Growth inhibition of human UACC62 cells; type: functional; summary of the method: as §2
SN12C = assay: Growth inhibition of human SN12C cells; type: functional; summary of the method: as §2
Streptococcus pneumoniae = assay: Antibacterial activity against Streptococcus pneumoniae ATCC 6303 at 100 ug/disk by disk diffusion method; type: functional, organism-based
SF-295 [7] = assay: as §4; type: functional; summary of the method: as §2; remark: listed apart in the source
Micrococcus luteus = assay: Antibacterial activity against Micrococcus luteus Presque Isle 456 at 100 ug/disk by disk diffusion method; type: functional, organism-based
Cryptococcus neoformans = assay: Antifungal activity against Cryptococcus neoformans ATCC 90112 at 100 ug/disk by disk diffusion method; type: functional, organism-based
OVCAR-3 = assay: Growth inhibition of human OVCAR-3 cells; type: functional; summary of the method: as §1
Neisseria gonorrhoeae [8] = assay: Antibacterial activity against penicillin-resistant Neisseria gonorrhoeae isolate by disk diffusion method; type: functional
Bacillus subtilis = assay: Antibacterial activity against Bacillus subtilis Presque Isle 620 at 100 ug/disk by disk diffusion method; type: functional, organism-based
[9] = Growth inhibition of human HL60(TB) cells; type: functional, HL-60(TB); conditions: HL-60
Summary of the method: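 NCI human tumour cell-line panel screen run by the standard NCI protocol. Each compound was tested in quadruplicate, with an upper concentration limit of 10^-5 M and five log-spaced dilutions. GI50 values were averaged and reported as negative log GI50.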

[10] = system: Stenotrophomonas maltophilia; assay: Antibacterial activity against Stenotrophomonas maltophilia ATCC 13637 at 100 ug/disk by disk diffusion method; type: functional, organism-based
A549 = assay: Growth inhibition of human A549/ATCC cells; type: functional; summary of the method: as §1
BXPC-3 = assay: Growth inhibition of human BXPC3 cells; type: functional
786-0 = assay: Growth inhibition of human 786-0 cells; type: functional; summary of the method: as §1
KM-20L2 = assay: Growth inhibition of human KM20L2 cells; type: functional

In the case of `C/C=C(/C)C(=O)OCc1nccc2c1C(=O)C(N)=C(C)C2=O` [CRIBROSTATIN 3], the GI50 (MDA-N) was 1.91 µM, the GI50 (T47D) was 6.46 µM and the Activity (Enterobacter cloacae) was “inactive”. The GI50 (RXF 393) was 4.9 µM, the Activity (Staphylococcus aureus) was “inactive” and the GI50 (NCI-H226) was 7.08 µM. The GI50 (SF-268) was 6.31 µM, the GI50 (MCF7 [1]) was 4.68 µM and the GI50 (U-251) was 3.24 µM. It also gave a GI50 (NCI-H460 [2]) of 3.02 µM, a GI50 (LOX IMVI) of 4.07 µM and a GI50 (HOP-62) of 5.37 µM. The GI50 (K562) was 7.41 µM, the GI50 (SK-MEL-5) was 1.1 µM and the Activity (Candida albicans) was “inactive”. For the same compound, the GI50 (MOLT-4) was 4.9 µM, the Activity (Enterococcus faecalis) was “inactive” and the GI50 (NCI-H522) was 3.89 µM. It also gave a GI50 (ACHN) of 9.55 µM, a GI50 (SNB-75) of 4.79 µM and a GI50 (PC-3) of 2 µM. It also gave a GI50 (OVCAR-8) of 8.71 µM, an MIC (Neisseria gonorrhoeae [3]) of 0.0975 µg/disc and a GI50 (HOP-92) of 9.55 µM. The GI50 (CCRF-CEM) was 4.27 µM, the GI50 (SR) was 3.39 µM and the GI50 (DU-145) was > 1 µg/mL. For the same compound, the GI50 (MCF7 [4]) was 4.57 µM, the GI50 (OVCAR-4) was 5.25 µM and the GI50 (RPMI-8226) was 8.51 µM. The Activity (Escherichia coli) was “inactive”, the GI50 (P388) was 2.49 µg/mL (≈ 8.29 µM) and the EC50 (P388; read-out: ED50 (the source's name)) was 2.5 µg/mL (≈ 8.32 µM). It also gave a GI50 (Malme-3M) of 0.617 µM, a GI50 (KM12) of 4.9 µM and a GI50 (MDA-MB-231) of 8.71 µM. For the same compound, the GI50 (SF-295 [5]) was 3.63 µM, the GI50 (Hs-578T) was 6.31 µM and the GI50 (COLO 205) was 5.89 µM. The GI50 (MDA-MB-435) was 1.82 µM, the GI50 (NCI-H460 [6]) was > 1 µg/mL and the GI50 (SF-539) was 4.79 µM. For the same compound, the GI50 (SW-620) was 3.63 µM, the GI50 (UACC-62) was 2.51 µM and the GI50 (SN12C) was 6.17 µM. The Activity (Streptococcus pneumoniae) was “inactive”, the GI50 (SF-295 [7]) was > 1 µg/mL and the Activity (Micrococcus luteus) was “inactive”. The Activity (Cryptococcus neoformans) was “inactive”, the GI50 (OVCAR-3) was 0.77 µg/mL (≈ 2.56 µM) and the MIC (Neisseria gonorrhoeae [8]) was 0.39 µg/disc. For the same compound, the Activity (Bacillus subtilis) was “inactive”, the GI50 [9] was 3.09 µM and the Activity [10] was “inactive”. For the same compound, the GI50 (A549) was 3.47 µM, the GI50 (BXPC-3) was > 1 µg/mL and the GI50 (786-0) was 5.89 µM. The GI50 (KM-20L2) was > 1 µg/mL.
